Test results reported in publication PMC9468552 (Clinical and Translational Science, 2022).
Read-outs that look alike come from different tables or passages of the source.

Experiments:
[1] = molecular target: T1, CYP3A4 (Homo sapiens, UniProt P08684); assay: Study 008: effect of EDP‐305 on combined oral contraceptive; format: in vivo
[2] = molecular target: T1, CYP3A4; assay: Study 004: DDI of EDP‐305; format: in vivo
[3] = same dose/formulation; ref data on file; cited from earlier work
[4] = relative bioavailability assessment; ref data on file; cited from earlier work
[5] = tested on: BCRP; details: in vitro; ref data on file; cited from earlier work
[6] = molecular target: P‐gp (Homo sapiens, UniProt P08183); format: in vivo
[7] = molecular target: T1, CYP3A4; format: in vivo
[8] = molecular target: T1, CYP3A4; format: in vivo; remark: listed apart in the source
Procedure, shortened: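 Healthy subjects in a separate part took oral rifampin 600 mg once daily on days 5–16. EDP‐305 10 mg suspension was given on days 1 and 14 after a 10 h fast that continued ≥4 h postdose. Plasma was drawn predose and 0.5–12 h postdose, plus 24, 48 and 72 h before the morning rifampin dose. Analysis used LC–MS/MS and noncompartmental PK. A mixed model on ln values (subject random) gave the geometric LS mean ratio with 90% CI, with EDP‐305 alone as reference.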

[9] = molecular target: T2, CYP1A2 (Homo sapiens, UniProt P05177); assay: Study 004: DDI of EDP‐305; format: in vivo; details: increase in caffeine AUC less than twofold
T2 sequence (P05177 1-516): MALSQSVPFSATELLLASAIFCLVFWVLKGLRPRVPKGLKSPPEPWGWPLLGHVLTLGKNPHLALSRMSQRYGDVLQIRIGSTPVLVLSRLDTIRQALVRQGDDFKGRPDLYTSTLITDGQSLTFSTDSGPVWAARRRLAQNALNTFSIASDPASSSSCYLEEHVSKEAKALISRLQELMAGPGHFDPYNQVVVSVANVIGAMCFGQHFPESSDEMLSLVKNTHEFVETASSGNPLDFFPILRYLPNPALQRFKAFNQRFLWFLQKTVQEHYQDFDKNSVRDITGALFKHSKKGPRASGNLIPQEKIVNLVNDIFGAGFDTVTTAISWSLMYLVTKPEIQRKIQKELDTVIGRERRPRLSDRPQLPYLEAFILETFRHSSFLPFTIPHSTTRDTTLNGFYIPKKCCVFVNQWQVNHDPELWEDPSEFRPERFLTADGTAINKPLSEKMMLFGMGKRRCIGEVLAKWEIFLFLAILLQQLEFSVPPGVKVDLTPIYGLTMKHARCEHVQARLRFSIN

[10] = tested on: P‐gp; details: in vitro; ref data on file; cited from earlier work
[11] = 12‐week phase II study, 132 non‐cirrhotic patients; cited from earlier work
[12] = tested on: CYP1A2, 2B6, and 3A4; details: preclinical studies; cited from earlier work
[13] = tested on: cytochrome (CYP) 1A2, 2B6, 2C8, 2C9, 2C19, 2D6, and 3A4 isoenzymes; details: standard hepatic microsome studies; preclinical studies; cited from earlier work
[14] = tested on: BSEP, MRP2, P‐gp, and BCRP transporters; details: in vitro; ref data on file; cited from earlier work
[15] = tested on: OATP1B1 and OATP1B3; details: in vitro; ref data on file; cited from earlier work
[16] = Study 004: trough levels of EDP‐305 and metabolites with and without probes; format: in vivo, human
Procedure, shortened: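 Healthy volunteers received single oral midazolam 2 mg and caffeine 200 mg on days 1 and 12, and rosuvastatin 20 mg on days 2 and 13. EDP‐305 was given as a 10 mg/30 ml oral suspension each morning on days 5–15 after an overnight fast. Predose troughs were drawn on days 5, 8 and 10–17. Parent and metabolites were measured by LC–MS/MS (range 0.0300–30.0 ng/ml).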

[17] = cited from earlier work
[18] = molecular target: T1, CYP3A4; format: in vivo; remark: listed apart in the source
[19] = tested on: messenger RNA (mRNA) for CYP1A2 and CYP3A4; details: incubation in liver microsomes (hepatocytes) in the presence of EDP‐305; preclinical studies; cited from earlier work
[20] = Safety/tolerability in the four DDI studies; format: in vivo, human; details: all four studies
[21] = radiolabeled mass balance study; ref data on file; Enanta Pharmaceuticals; cited from earlier work
[22] = tested on: OATP1B1/B3 and BCRP; assay: Study 004: DDI of EDP‐305; format: in vivo, human
[23] = EDP‐305 5 mg tablet + quinidine 300 mg BID (test)
[24] = EDP‐305 5 mg tablet alone (reference)
[25] = EDP‐305 + quinidine vs EDP‐305 alone
[26] = EDP‐305 5 mg tablet + fluconazole 400 mg QD (test)
[27] = EDP‐305 10 mg + rifampin 600 mg q.d. (test)
[28] = EDP‐305 10 mg alone (reference)
[29] = EDP‐305 + rifampin vs EDP‐305 alone
[30] = EDP‐305 2.5 mg tablet co‐administered with OC
[31] = EDP‐305 10 mg + itraconazole 200 mg q.d. (test)
[32] = EDP‐305 + itraconazole vs EDP‐305 alone

T1 sequence (P08684 whole entry): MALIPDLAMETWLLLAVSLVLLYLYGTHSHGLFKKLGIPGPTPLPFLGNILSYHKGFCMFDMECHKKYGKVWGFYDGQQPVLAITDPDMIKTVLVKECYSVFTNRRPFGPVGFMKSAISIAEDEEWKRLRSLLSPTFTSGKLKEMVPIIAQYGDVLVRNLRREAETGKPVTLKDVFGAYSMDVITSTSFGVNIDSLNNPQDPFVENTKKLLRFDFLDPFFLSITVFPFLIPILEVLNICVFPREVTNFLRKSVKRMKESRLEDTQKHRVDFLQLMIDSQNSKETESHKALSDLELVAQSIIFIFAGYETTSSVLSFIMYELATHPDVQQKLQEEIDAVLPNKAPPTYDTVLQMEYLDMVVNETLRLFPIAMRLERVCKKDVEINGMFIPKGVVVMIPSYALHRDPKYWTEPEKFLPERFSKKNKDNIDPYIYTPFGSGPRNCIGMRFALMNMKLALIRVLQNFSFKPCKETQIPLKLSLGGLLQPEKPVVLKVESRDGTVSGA
P‐gp (Homo sapiens, UniProt P08183), sequence (P08183 whole entry): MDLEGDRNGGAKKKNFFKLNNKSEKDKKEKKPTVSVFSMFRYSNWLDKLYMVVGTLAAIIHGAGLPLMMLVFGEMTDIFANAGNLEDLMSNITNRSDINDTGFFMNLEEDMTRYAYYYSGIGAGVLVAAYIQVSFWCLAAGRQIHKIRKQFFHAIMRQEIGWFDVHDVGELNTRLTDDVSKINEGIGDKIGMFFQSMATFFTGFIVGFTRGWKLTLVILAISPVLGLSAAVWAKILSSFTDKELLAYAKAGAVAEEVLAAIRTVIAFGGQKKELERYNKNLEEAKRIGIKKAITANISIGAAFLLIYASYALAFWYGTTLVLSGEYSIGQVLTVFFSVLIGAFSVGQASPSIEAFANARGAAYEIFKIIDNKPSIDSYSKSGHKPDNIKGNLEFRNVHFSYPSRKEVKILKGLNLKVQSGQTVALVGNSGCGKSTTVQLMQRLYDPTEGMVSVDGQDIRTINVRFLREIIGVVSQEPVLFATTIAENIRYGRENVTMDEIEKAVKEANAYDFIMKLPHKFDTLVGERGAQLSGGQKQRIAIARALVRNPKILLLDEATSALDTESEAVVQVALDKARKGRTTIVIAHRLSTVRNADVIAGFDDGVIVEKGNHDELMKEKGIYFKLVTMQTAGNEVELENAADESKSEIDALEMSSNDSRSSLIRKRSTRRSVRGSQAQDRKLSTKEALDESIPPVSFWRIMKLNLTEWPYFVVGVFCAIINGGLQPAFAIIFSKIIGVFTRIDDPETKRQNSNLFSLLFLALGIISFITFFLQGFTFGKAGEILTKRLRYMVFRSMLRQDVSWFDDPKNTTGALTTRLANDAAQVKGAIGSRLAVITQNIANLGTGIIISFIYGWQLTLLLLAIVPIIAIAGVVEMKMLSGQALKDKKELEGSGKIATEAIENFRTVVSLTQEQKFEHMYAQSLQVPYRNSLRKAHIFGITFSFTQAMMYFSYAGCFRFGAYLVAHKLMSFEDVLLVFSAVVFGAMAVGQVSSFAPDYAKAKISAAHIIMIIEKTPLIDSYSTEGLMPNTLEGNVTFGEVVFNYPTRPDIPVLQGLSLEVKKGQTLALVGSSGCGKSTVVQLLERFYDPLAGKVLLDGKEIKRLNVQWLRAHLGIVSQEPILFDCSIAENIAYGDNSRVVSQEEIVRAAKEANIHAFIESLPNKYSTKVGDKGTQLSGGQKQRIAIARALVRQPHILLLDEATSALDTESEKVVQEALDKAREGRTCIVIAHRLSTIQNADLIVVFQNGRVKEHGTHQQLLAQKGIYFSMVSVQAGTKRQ

SMILES: C#C[C@]1(O)CC[C@H]2[C@@H]3CCC4=CC(=NO)CC[C@@H]4[C@H]3CC[C@@]21CC (mixture of isomers) [norelgestromin]
- AUC0,t, Geo LSMean ratio (90% CI) ([1]; OC + EDP‐305 vs OC alone): 0.99 (0.92, 1.05)
- Cmax, Geo LSMean ratio (90% CI) ([1]; OC + EDP‐305 vs OC alone): 0.94 (0.86, 1.02)
- AUC(0-t) ([1]; human, plasma, oral, AUC0,t, Geo LSMean, OC alone (reference), day 21): 25.9 ng·h/mL
- Cmax ([1]; human, plasma, oral, Geo LSMean, OC + EDP‐305 2.5 mg tablet (test), day 21): 2.47 ng/mL
- Cmax ([1]; human, plasma, oral, Geo LSMean, OC alone (reference), day 21): 2.64 ng/mL
- Peak and systemic exposures (Cmax and AUC0‐τ), OC + EDP‐305 vs OC alone ([1]; in words): similar

SMILES: OCc1ncc2n1-c1ccc(Cl)cc1C(c1ccccc1F)=NC2 [1′‐hydroxymidazolam]
- GM AUCR0‐inf, metabolite‐to‐parent ratio ([2]; midazolam administered alone): 39.1%
- GM AUCR0‐inf, metabolite‐to‐parent ratio ([2]; midazolam administered with EDP‐305): 20.6%

SMILES: CC[C@H]1[C@@H](O)[C@@H]2[C@H](CC[C@]3(C)[C@@H]([C@H](C)CCNC(=O)NS(=O)(=O)c4ccc(C(C)(C)C)cc4)CC[C@@H]23)[C@@]2(C)CC[C@@H](O)C[C@@H]12 [EDP‐305]
- exposures in patients with NASH versus healthy subjects [3]: approximately twofold higher
- exposures of tablet compared to suspension [4]: approximately twofold higher
- BCRP substrate [5]: unlikely to be a BCRP substrate
- AUC0,inf, Geo LSMean [6, 23]: 367.17 ng·h/mL
- Cmax, Geo LSMean [6, 23]: 31.78 ng/mL
- AUC0,inf, Geo LSMean [6, 24]: 353.24 ng·h/mL
- Cmax, Geo LSMean [6, 24]: 31.64 ng/mL
- AUC0,inf, Geo LSMean ratio (90% CI) [6, 25]: 1.04 (0.95, 1.14)
- Cmax, Geo LSMean ratio (90% CI) [6, 25]: 1.00 (0.92, 1.10)
- effect on EDP‐305 peak or systemic exposure [6, 25]: no apparent effect
- effect on Tmax, Vd/F, CL/F, and t1/2 [6, 25]: minimal effect
- AUC0,inf, Geo LSMean [7, 26]: 1537.60 ng·h/mL
- Cmax, Geo LSMean [7, 26]: 57.71 ng/mL
- AUC0,inf, Geo LSMean [7, 24]: 408.40 ng·h/mL
- Cmax, Geo LSMean [7, 24]: 32.73 ng/mL
- CL/F and Vd/F, change ([7]; EDP‐305 + fluconazole compared to EDP‐305 alone): decreased
- t1/2 increased ([7]; EDP‐305 + fluconazole relative to EDP‐305 alone): increased
- AUC0,inf, Geo LSMean [8, 27]: 137.92 ng·h/mL
- Cmax, Geo LSMean [8, 27]: 27.02 ng/mL
- AUC0,inf, Geo LSMean [8, 28]: 393.59 ng·h/mL
- Cmax, Geo LSMean [8, 28]: 29.62 ng/mL
- AUC0,inf, Geo LSMean ratio (90% CI) [8, 29]: 0.35 (0.30, 0.41)
- effect on EDP‐305 peak exposure [8, 29]: no apparent effect
- effect on Tmax [8, 29]: no apparent effect
- higher CL/F [8, 29]: 2.77 fold
- higher Vd/F [8, 29]: 1.79 fold
- shorter t1/2 [8, 29]: 0.35 fold
- total systemic exposure decreased [8, 29]: ~ 65%
- classification as CYP1A2 inhibitor from increase in caffeine AUC [9]: weak inhibitor of CYP1A2
- P‐gp substrate [10]: has potential to be a P‐gp substrate
- efficacy in patients with fibrotic NASH [11]: reduced hepatic enzyme levels and liver fat
- potential to induce CYP1A2, 2B6, and 3A4 [12]: low potential
- potential to inhibit CYP 1A2, 2B6, 2C8, 2C9, 2C19, 2D6, and 3A4 [13]: low potential to inhibit
- inhibition of BSEP, MRP2, P‐gp, and BCRP [14]: low potential to inhibit
- geometric mean t1/2 [1, 30]: 9.6 h
- median Tmax [1, 30]: 4.0 h
- effect on serum progesterone levels ([1]; co‐administration of combined OC and EDP‑305): no effect
- inhibition of OATP1B1 and OATP1B3 [15]: the potential for EDP‐305 to inhibit
- steady‐state concentrations achieved ([16]; EDP‐305 10 mg daily from day 5, majority of subjects): ≤ 12 days
- effect of co‐administered enzyme or transporter probes on PK ([16]; single doses of midazolam, caffeine, rosuvastatin): no apparent effect
- tolerability ([17]; single doses up to 80 mg, multiple daily doses up to 20 mg for 14 days): well‐tolerated
- steady‐state pharmacokinetics reached ([17]; visual inspection of trough concentrations, across all doses): ≤ 9 days
- AUC0,inf, Geo LSMean [18, 31]: 1891.47 ng·h/mL
- Cmax, Geo LSMean [18, 31]: 50.48 ng/mL
- AUC0,inf, Geo LSMean [18, 28]: 360.31 ng·h/mL
- Cmax, Geo LSMean [18, 28]: 31.25 ng/mL
- delayed Tmax [18, 32]: 2 fold
- longer t1/2 (increase) [18, 32]: 2.79 fold
- effect on mRNA for CYP1A2 and CYP3A4 [19]: concentration‐dependent downregulation
- classification as CYP3A4 inhibitor from increase in midazolam AUC ([2]; increase in midazolam AUC less than twofold): weak inhibitor of CYP3A4
- tolerability [20]: well‐tolerated
- EDP‐305 in urine [21]: not detected
- mean recovery of total radioactivity in feces [21]: 78.7%
- mean recovery of total radioactivity in urine [21]: 1.42%

SMILES: CC(C)c1nc(NS(C)(=O)=O)nc(-c2ccc(F)cc2)c1/C=C/[C@@H](O)C[C@@H](O)CC(=O)O [N‐desmethyl‐rosuvastatin]
- GM AUCR0‐inf, metabolite‐to‐parent ratio ([22]; rosuvastatin administered alone): 16.6%
- GM AUCR0‐inf, metabolite‐to‐parent ratio ([22]; rosuvastatin administered with EDP‐305): 11.2%
